Reference: ChEMBL document CHEMBL3860061, “A Novel Parkinson's Disease Drug Candidate with Potent Anti-neuroinflammatory Effects through the Src Signaling Pathway” (J Med Chem, 2016)
The source made the active and inactive calls. No cut-off for these calls is given here.

Columns and labels:
[1] = molecular target: Proto-oncogene tyrosine-protein kinase Src (Mus musculus, UniProt P05480); test: Inhibition of Src in mouse BV2 cells assessed as suppression of LPS-induced NO release preincubated for 1 hr followed by LPS addition measured after 24 hrs by Griess assay; format: cell-based, BV-2
Sequence of Proto-oncogene tyrosine-protein kinase Src (P05480 2-535 limits assumed): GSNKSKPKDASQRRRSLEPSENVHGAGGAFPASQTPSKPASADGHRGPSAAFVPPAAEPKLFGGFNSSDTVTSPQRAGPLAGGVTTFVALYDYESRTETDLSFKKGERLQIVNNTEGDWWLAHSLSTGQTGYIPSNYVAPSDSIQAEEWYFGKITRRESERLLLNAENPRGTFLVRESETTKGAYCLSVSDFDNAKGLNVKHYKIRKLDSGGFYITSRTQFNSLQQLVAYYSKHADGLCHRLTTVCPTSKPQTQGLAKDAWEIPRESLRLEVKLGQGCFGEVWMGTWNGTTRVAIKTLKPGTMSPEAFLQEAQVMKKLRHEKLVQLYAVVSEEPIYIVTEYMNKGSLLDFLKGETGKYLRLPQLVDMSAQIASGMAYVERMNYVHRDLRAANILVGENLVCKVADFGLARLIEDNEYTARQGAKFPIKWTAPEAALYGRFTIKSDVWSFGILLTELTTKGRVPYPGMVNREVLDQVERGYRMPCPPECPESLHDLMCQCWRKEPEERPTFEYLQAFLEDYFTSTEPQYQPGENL
Summary of the method: (§1)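 BV-2 cells in DMEM/10% FBS, plated at 5×10^3 per well. After 24 h, treated at 100, 50, 10, 5, 1 and 0.1 µM; 1 h later LPS 300 ng/mL added. After another 24 h, nitrite in the medium measured by Griess assay.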

[2] = molecular target: Proto-oncogene tyrosine-protein kinase Src (Rattus norvegicus) (UniProt Q9WUD9); test: Inhibition of Src in Sprague-Dawley rat primary mixed mesecephalic neuron/glial cells assessed as suppression of LPS-induced IL-1beta expression at 10 uM preincubated for 1 hr followed by LPS challenge measured after 5 hrs by ELISA
Sequence of Proto-oncogene tyrosine-protein kinase Src (Rattus norvegicus) (Q9WUD9 2-536 limits assumed): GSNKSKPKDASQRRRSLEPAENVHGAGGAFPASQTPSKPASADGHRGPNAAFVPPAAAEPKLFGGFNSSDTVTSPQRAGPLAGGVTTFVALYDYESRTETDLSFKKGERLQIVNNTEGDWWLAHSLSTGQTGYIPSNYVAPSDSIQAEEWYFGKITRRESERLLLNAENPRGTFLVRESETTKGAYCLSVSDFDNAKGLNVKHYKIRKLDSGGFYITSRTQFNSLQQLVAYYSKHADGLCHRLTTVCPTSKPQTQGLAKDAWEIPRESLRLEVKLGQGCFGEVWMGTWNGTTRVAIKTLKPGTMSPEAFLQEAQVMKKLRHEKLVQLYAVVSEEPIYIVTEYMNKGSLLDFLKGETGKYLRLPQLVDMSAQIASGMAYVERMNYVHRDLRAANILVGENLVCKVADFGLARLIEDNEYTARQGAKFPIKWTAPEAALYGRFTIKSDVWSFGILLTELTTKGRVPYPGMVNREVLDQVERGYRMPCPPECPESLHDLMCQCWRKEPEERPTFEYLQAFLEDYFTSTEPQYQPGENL
Summary of the method: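 Mixed mesencephalic neuron/glia cultures from E14 Sprague-Dawley rats, used at 7 days. Agent at 10 µM added 1 h before LPS 100 ng/mL; IL-1β and TNF-α in medium measured by ELISA after 5 h, n = 6.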

[3] = molecular target: Proto-oncogene tyrosine-protein kinase Src (Rattus norvegicus) (UniProt Q9WUD9); test: Inhibition of SRC in Sprague-Dawley rat primary mixed mesecephalic neuron/glial cells assessed as protection against LPS-induced dopaminergic neuro-toxicity by measuring TH expression at 10 uM preincubated for 1 hr followed by LPS challenge measured after 7 days by Western blot analysis
Summary of the method: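 Mixed mesencephalic neuron/glia cultures from E14 Sprague-Dawley rats, used at 7 days. Agent at 10 µM added 1 h before LPS 100 ng/mL; TH measured by Western blot after 7 days, n = 4.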

[4] = Drug uptake in ICR mouse plasma at 50 mg/kg, ig after 5 mins by LC/MS/MS analysis; format: ADME, organism-based; conditions: in vivo, po
[5] = Toxicity in ICR mouse assessed as mortality administered through oral gavage; format: organism-based; conditions: in vivo
[6] = tested on: Mus musculus; test: (§2) Neuroprotective activity in MPTP-induced subacute C57/BL mouse Parkinson's disease model assessed as improvement in motor behavior at 5 to 20 mg/kg […] dosed 30 mins prior to each MPTP injection for 5 days and administered continously for 7 days post last MPTP dose by rotarod test; format: functional, organism-based
Summary of the method: (§3)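 Sub-acute MPTP model (30 mg/kg i.p. × 5 days) in male C57/BL mice. Agent (5–20 mg/kg) or L-DOPA 20 mg/kg given 30 min before each injection and for 7 days after. Rotarod at 14 rpm, up to 120 s, fall latency over three trials 1 h apart. Pole test: 50 cm pole, descent scored 1–5, two trials 1 h apart, pre-trained. n = 15.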

[7] = tested on: Mus musculus; test: as §2, with “pole” for “rotarod”; format: functional, organism-based; summary of the method: as §3
[8] = tested on: Mus musculus; test: Increase in dopamine level in striatum of MPTP-induced subacute C57/BL mouse Parkinson's disease model at 10 to 20 mg/kg […] dosed 30 mins prior to each MPTP injection for 5 days and administered continously for 7 days post last MPTP dose by HPLC analysis; format: functional, organism-based
Summary of the method: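 Sub-acute model: male C57/BL mice given MPTP·HCl 30 mg/kg i.p. for 5 days. Agent (5–20 mg/kg) or L-DOPA 20 mg/kg in 0.5% CMC-Na dosed 30 min before each injection, then for 7 more days. Striatum sonicated in 0.6 N perchloric acid, centrifuged, phosphate/citrate/EDTA solution added, recentrifuged; dopamine by HPLC, n = 8.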

[9] = tested on: Mus musculus; test: Neuroprotective activity in MPTP-induced subacute C57/BL mouse Parkinson's disease model assessed as reversal of decline of TH-positive neuron levels in substantia nigra at 10 to 20 mg/kg […] dosed 30 mins prior to each MPTP injection for 5 days and administered continuously for 7 days post last MPTP dose by 3,3'-diaminobenzidine staining based light microscopic analysis; format: functional, organism-based
Summary of the method: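 Sub-acute MPTP model (30 mg/kg i.p. × 5 days) with agent (5–20 mg/kg) or L-DOPA pre-dosing and 7 days of continued dosing. Fixed brains cut at 40 µm on a freezing microtome; coronal nigral sections stained with anti-TH and DAB/peroxide; TH-positive cells counted blind by light microscopy.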

[10] = tested on: Mus musculus; test: Antineuro-inflammatrory activity in MPTP-induced subacute C57/BL mouse Parkinson's disease model assessed as decrease in TNF-alpha levels in midbrain at 10 to 20 mg/kg […] dosed 30 mins prior to each MPTP injection for 5 days and administered continuously for 7 days post last MPTP dose measured on day 12 post last dose by ELISA; format: functional, organism-based
[11] = tested on: Mus musculus; test: Neuroprotective activity in MPTP/probenecid-induced chronic C57/BL mouse Parkinson's disease model assessed as improvement in motor behavior at 5 to 20 mg/kg dosed once daily for 7 weeks post 10 doses of MPTP/probenecid for 5 weeks measured after last MPTP/probenecid dose by rotarod test; format: functional, organism-based
Summary of the method: (§4)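 Chronic MPTP/probenecid model (10 doses over 5 weeks), then agent (5–20 mg/kg) or L-DOPA 20 mg/kg daily for 7 weeks. Rotarod at 14 rpm, up to 120 s, fall latency from three trials 1 h apart. Pole test: gauze-wrapped 50 cm pole, descent scored 1–5, two trials 1 h apart after pre-training. n = 15.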

[12] = tested on: Mus musculus; test: Neuroprotective activity in MPTP/probenecid-induced chronic C57/BL mouse Parkinson's disease model assessed as improvement in motor behavior at 5 to 20 mg/kg dosed once daily for 7 weeks post 10 doses of MPTP/probenecid for 5 weeks measured after last MPTP/probenecid dose by pole test; format: functional, organism-based; summary of the method: as §4
[13] = tested on: Mus musculus; test: Neuroprotective activity in alpha-syn A53T transgenic B6C3H mouse assessed as reversal of decline of TH-positive neuron levels in substantia nigra at 10 to 20 mg/kg dosed once daily for 12 consecutive weeks by 3,3'-diaminobenzidine staining based light microscopic analysis; format: functional, organism-based
Summary of the method: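 Transgenic male B6;C3H A53T α-syn mice, starting at 4 months, were given drug once daily for 12 weeks in 0.5% CMC-Na. Fixed brains were sectioned at 40 µm on a freezing microtome. Substantia nigra coronal sections were immunostained for TH, visualized with DAB and peroxide, and positive neurons counted by light microscopy under blinding.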

[14] = tested on: Mus musculus; test: Effect on ARHGAP21 protein expression level in midbrain of MPTP/probenecid-induced chronic C57/BL mouse Parkinson's disease model at 5 to 20 mg/kg dosed once daily for 7 weeks post 10 doses of MPTP/probenecid for 5 weeks by iTRAQ-labelled 2D-LC/MS/MS analysis; format: functional, organism-based
[15] = molecular target: Proto-oncogene tyrosine-protein kinase Src (Mus musculus) (UniProt P05480); test: Inhibition of Src signaling pathway in mouse BV2 cells assessed as suppression of LPS-induced NO release at 0.1 to 100 uM preincubated for 1 hr followed by LPS addition measured after 24 hrs relative to control by Griess assay; format: cell-based; conditions: BV-2; summary of the method: as §1
Sequence of Proto-oncogene tyrosine-protein kinase Src (Mus musculus) (P05480 2-535 limits assumed): as the sequence (P05480 2-535 limits assumed) above

[16] = tested on: Mus musculus; test: Hepatotoxicity in ICR mouse at 250 to 1000 mg/kg administered through oral gavage for 14 consecutive days; format: toxicity, organism-based; conditions: in vivo
Summary of the method: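 Mice dosed by oral gavage at 250, 500 and 1000 mg/kg for 14 consecutive days. General condition monitored throughout; liver and kidney clinical chemistry assessed.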

[17] = tested on: Mus musculus; test: Effect on GSK3beta protein expression level in midbrain of MPTP/probenecid-induced chronic C57/BL mouse Parkinson's disease model at 5 to 20 mg/kg dosed once daily for 7 weeks post 10 doses of MPTP/probenecid for 5 weeks by Western blot analysis; format: functional, organism-based

Compound: COc1cc(OC)c(CN[C@@H](CO)C(=O)O)c(OC)c1
- IC50 [1]: 6.6 µM
- inhibition [2]: Active
- inhibition [3]: Active
- Drug uptake [4]: Active
- LD50 [5]: > 5000 mg/kg
- Activity [6]: Active
- Activity [7]: Active
- Activity [8]: Active
- Activity [9]: Active
- Activity [10]: Active
- Activity [11]: Active
- Activity [12]: Active
- Activity [13]: Active
- Activity [14]: Active
- inhibition [15]: Active
- Activity [16]: Non-Toxic
- Activity [17]: Active
